The values below come from ChEMBL document CHEMBL4393709, “Structure-guided optimization of 4,6-substituted-1,3,5-triazin-2(1H)-ones as catalytic inhibitors of human DNA topoisomerase IIα” (Eur J Med Chem, 2019).

The structures appear in SMILES notation. Calls of active or inactive are those of the source. The rule behind the calls is not given here.

One series concerns MCF7. Description: Cytotoxicity against human MCF7 cells assessed as reduction in cell viability at 200 uM after 24 hrs by MTS assay. It is filed as functional, cell-based. The method, boiled down: (§1)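 Single-concentration screen: exponentially growing HepG2 or MCF-7 cells were exposed to compounds for 24 h, and viability was read by MTS relative to control. DMSO (0.5%) was the solvent control; etoposide was the positive control.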
Background: Formazan colour is commonly taken as a measure of viable cells.

For series [1], the system named is HepG2. The experiment in a line: Cytotoxicity against human HepG2 cells assessed as reduction in cell viability at 200 uM after 24 hrs by MTS assay. It is filed as functional, cell-based. The method, boiled down:
as §1

For series [2], the target named is T1, DNA topoisomerase 2-alpha (Homo sapiens, UniProt P11388). The experiment in a line: Inhibition of human topoisomerase 2alpha using supercoiled pNO1 plasmid as substrate after 30 mins by HTS assay.
T1 sequence (P11388 whole entry): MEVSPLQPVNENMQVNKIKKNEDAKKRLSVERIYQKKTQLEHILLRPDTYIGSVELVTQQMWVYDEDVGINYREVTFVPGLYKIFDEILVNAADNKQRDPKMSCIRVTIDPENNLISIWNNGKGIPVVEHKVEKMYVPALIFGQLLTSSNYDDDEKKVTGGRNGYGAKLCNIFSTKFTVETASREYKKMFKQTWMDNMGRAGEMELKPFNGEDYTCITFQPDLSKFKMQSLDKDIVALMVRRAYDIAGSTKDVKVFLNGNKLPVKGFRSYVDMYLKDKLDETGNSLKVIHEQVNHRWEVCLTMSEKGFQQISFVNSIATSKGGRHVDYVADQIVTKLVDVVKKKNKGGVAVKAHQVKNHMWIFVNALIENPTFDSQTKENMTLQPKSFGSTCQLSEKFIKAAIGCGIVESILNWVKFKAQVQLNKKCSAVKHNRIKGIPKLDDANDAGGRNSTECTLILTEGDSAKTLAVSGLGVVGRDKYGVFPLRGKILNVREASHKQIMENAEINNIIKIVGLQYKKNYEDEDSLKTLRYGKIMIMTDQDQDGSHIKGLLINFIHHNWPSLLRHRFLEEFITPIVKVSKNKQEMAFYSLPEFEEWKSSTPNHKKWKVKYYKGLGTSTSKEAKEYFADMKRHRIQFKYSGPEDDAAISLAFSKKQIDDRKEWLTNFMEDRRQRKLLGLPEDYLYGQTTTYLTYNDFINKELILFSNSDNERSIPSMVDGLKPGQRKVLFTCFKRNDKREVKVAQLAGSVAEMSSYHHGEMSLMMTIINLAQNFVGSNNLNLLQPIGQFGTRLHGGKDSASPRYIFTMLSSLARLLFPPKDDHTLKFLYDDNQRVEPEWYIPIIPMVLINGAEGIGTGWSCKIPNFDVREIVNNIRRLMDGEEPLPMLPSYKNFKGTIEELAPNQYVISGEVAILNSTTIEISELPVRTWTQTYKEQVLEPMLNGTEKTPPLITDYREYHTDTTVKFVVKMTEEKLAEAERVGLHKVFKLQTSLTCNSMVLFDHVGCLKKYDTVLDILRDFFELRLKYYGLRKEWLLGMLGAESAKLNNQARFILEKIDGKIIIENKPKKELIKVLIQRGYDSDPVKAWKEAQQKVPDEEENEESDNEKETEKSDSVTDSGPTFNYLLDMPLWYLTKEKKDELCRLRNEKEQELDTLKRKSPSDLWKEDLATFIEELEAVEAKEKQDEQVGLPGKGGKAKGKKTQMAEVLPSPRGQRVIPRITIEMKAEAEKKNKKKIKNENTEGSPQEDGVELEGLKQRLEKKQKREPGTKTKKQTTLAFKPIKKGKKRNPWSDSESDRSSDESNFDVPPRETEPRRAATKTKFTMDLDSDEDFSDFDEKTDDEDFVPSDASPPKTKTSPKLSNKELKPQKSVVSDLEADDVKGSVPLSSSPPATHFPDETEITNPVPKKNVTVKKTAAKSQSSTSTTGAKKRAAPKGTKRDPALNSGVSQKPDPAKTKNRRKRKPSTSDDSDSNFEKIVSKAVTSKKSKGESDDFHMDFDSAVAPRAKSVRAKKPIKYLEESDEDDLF
Series [3] deals with DNA topoisomerase 2-beta (Homo sapiens) (UniProt Q02880). Description: Inhibition of human topoisomerase-2beta mediated decatenation at 500 uM using kinetoplast DNA as substrate after 30 mins in presence of ATP by ethidium bromide staining-based gel electrophoresis method relative to control. Also noted: scale not given: the % may be the effect or the level left. The method in brief:
(§2)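 One U of human topo IIα or IIβ with 200 ng kDNA, 30 min at 37 °C in 50 mM Tris-HCl pH 7.5, 125 mM NaCl, 10 mM MgCl2, 5 mM DTT, 0.5 mM EDTA, 0.1 mg/ml BSA, 1 mM ATP. Compounds (3.9–500 µM, 1% DMSO final) were added before the enzyme. Reactions were stopped with chloroform/isoamyl alcohol, run on a 1% TAE gel and stained with EtBr; inhibition came from band densitometry, in duplicate.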

The subject of series [4] is HepG2. Description: Cytotoxicity against human HepG2 cells assessed as reduction in cell viability after 24 hrs by MTT assay. The following applies: HepG2, 24 h. It is filed as functional, cell-based.
In series [5] the target is DNA topoisomerase 2-beta (Homo sapiens) (UniProt Q02880). The experiment in a line: (§3) Inhibition of human topoisomerase-2beta mediated decatenation at […] using kinetoplast DNA as substrate after 30 mins in presence of ATP by ethidium bromide staining-based gel electrophoresis method relative to control. Also noted: scale not given: the % may be the effect or the level left.
DNA topoisomerase 2-beta (Homo sapiens), sequence (Q02880 whole entry): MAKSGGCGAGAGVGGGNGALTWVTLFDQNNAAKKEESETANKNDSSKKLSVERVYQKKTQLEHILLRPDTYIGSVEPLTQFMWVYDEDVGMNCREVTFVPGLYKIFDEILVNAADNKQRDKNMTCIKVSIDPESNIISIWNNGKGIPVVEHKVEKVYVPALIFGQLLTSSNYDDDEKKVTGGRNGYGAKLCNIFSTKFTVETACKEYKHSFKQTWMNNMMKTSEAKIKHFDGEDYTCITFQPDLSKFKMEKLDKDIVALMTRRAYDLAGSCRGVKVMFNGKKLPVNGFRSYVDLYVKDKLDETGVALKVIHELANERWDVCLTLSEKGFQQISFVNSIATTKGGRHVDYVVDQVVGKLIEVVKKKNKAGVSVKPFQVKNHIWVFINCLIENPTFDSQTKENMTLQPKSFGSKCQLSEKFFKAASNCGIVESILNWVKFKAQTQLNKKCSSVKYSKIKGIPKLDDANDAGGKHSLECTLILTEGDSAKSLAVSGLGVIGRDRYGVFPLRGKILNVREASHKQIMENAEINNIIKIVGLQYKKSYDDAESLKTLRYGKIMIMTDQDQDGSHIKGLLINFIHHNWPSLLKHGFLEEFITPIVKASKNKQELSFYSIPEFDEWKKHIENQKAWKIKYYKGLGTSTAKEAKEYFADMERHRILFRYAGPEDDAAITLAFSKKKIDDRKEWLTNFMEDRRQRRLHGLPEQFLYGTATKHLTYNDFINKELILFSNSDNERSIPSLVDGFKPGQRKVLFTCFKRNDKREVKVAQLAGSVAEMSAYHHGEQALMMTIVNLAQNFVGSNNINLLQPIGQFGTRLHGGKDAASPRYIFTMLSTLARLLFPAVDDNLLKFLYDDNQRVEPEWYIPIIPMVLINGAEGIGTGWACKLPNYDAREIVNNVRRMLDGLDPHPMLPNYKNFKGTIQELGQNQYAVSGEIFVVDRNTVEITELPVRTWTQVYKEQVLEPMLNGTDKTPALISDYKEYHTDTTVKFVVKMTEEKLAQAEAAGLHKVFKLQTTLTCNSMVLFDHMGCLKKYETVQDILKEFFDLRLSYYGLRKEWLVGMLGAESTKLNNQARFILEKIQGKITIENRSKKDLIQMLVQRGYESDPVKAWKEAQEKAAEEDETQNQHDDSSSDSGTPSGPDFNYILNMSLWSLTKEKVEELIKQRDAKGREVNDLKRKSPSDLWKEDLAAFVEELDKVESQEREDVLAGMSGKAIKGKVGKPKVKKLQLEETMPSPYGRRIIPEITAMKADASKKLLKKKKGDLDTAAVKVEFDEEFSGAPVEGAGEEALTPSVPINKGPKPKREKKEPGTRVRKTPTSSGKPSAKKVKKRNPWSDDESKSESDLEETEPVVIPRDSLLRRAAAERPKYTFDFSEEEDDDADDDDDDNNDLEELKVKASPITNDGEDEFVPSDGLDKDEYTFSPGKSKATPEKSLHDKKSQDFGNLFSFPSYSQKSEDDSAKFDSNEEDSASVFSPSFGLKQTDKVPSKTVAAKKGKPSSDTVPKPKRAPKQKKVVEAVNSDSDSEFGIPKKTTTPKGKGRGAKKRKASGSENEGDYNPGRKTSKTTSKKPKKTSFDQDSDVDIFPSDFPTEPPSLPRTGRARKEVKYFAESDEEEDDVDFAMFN

The target of series [6] is T1, DNA topoisomerase 2-alpha. Description: Inhibition of human topoisomerase-2alpha mediated decatenation at 500 uM using kinetoplast DNA as substrate after 30 mins in presence of ATP by ethidium bromide staining-based gel electrophoresis method relative to control. Also noted: scale not given: the % may be the effect or the level left.
In series [7] the target is T1, DNA topoisomerase 2-alpha. The experiment in a line: (§4) Poison activity at human topoisomerase-2alpha assessed as linear DNA formation at […] using supercoiled pBR322 DNA as substrate after 60 mins by ethidium bromide staining based agarose gel electrophoresis method (reference value: […]). The following applies: 1 h.
Series [8] addresses T1, DNA topoisomerase 2-alpha. Description: Poison activity at human topoisomerase-2alpha assessed as linear DNA formation at 50 uM using supercoiled pBR322 DNA as substrate after 60 mins by ethidium bromide staining based agarose gel electrophoresis method (reference value: 1.77 %). The following applies: 1 h.
Series [9] addresses DNA topoisomerase 2-beta (Homo sapiens) (UniProt Q02880). The experiment in a line: Inhibition of human topoisomerase-2beta mediated decatenation at 125 uM using kinetoplast DNA as substrate after 30 mins in presence of ATP by ethidium bromide staining-based gel electrophoresis method relative to control. On the set-up: scale not given: the % may be the effect or the level left. The method in brief:
as §2

In series [10] the target is T1, DNA topoisomerase 2-alpha. The series is described as §4. To be noted: 1 h. The source holds these as a separate data set.
Series [11] deals with T1, DNA topoisomerase 2-alpha. Description: Poison activity at human topoisomerase-2alpha assessed as linear DNA formation at 500 uM using supercoiled pBR322 DNA as substrate after 60 mins by ethidium bromide staining based agarose gel electrophoresis method (reference value: […]). The following applies: 1 h.
The target in series [12] is DNA topoisomerase 2-beta (Homo sapiens) (UniProt Q02880). The series is described as §3. On the set-up: scale not given: the % may be the effect or the level left. This is another data set of the same source.
For series [13], the target named is T1, DNA topoisomerase 2-alpha. Description: Inhibition of human topoisomerase-2alpha mediated decatenation at 125 uM using kinetoplast DNA as substrate after 30 mins in presence of ATP by ethidium bromide staining-based gel electrophoresis method relative to control. Also noted: scale not given: the % may be the effect or the level left.
The target in series [14] is T1, DNA topoisomerase 2-alpha. The experiment in a line: Poison activity at human topoisomerase-2alpha assessed as linear DNA formation using supercoiled pBR322 DNA as substrate after 60 mins by ethidium bromide staining based agarose gel electrophoresis method. The following applies: 1 h.
In series [15] the target is T1, DNA topoisomerase 2-alpha. The experiment in a line: Poison activity at human topoisomerase-2alpha assessed as linear DNA formation at 125 uM using supercoiled pBR322 DNA as substrate after 60 mins by ethidium bromide staining based agarose gel electrophoresis method (reference value: […]). The following applies: 1 h.

For the molecule `O=c1nc(SCc2ccc3nonc3c2)nc(SCc2cccc(Cl)c2)[nH]1`, the outcome in the series with MCF7 and in the series with HepG2 [1] was inactive.
In the case of `O=c1nc(SCc2cccc(O)c2)nc(SCc2ccc(Cl)cc2)[nH]1`, the outcome in the series with MCF7 and in the series with HepG2 [1] was inactive.
On to `O=c1nc(SCc2c(F)cccc2F)nc(SCc2cccc(Cl)c2)[nH]1`, for which the outcome with MCF7 and with HepG2 [1] was inactive.
For orientation: IC50 means the concentration that gives 50% inhibition. For the molecule `O=c1nc(SCc2ccccc2)nc(SCc2cccc(Cl)c2)[nH]1`, half-maximal inhibition in series [2] (IC50) was put at 57.6 µM.
In general, EC50 refers to the concentration giving half of the maximal effect. As for `COc1cc([C@@H]2c3cc4c(cc3[C@@H](O[C@@H]3O[C@@H]5CO[C@@H](C)O[C@H]5[C@H](O)[C@H]3O)[C@H]3COC(=O)[C@H]23)OCO4)cc(OC)c1O` [ETOPOSIDE], the Activity in [3] came to 14.7%; in series [5], 93.4%; in [6], 2.27%; in [7] it was 13.72%; in [8], 35.56%; in series [9] it was 23.9%. The Activity in series [10] is 25.79%; in series [11], 39.98%; in [12], 100%; in series [13] it was 4.09%; in [14], “Dose-dependent effect”; in series [15], 34.79%. In addition, the EC50 in the series on HepG2 [4] fell in the range of 60.5 to 93.4 µM.
As to `NC(=O)c1cccc(CSc2nc(SCc3cccc(Cl)c3)[nH]c(=O)n2)c1`, the outcome in the series on MCF7 and in the series with HepG2 [1] was inactive.
In the case of `NC(=O)c1cccc(CSc2nc(SCc3ccccc3F)[nH]c(=O)n2)c1`, the outcome in the series on MCF7 and in the series with HepG2 [1] was inactive.
For the molecule `O=c1nc(SCc2cccc(O)c2)nc(SCc2cccc(Cl)c2)[nH]1`, the result in the series with MCF7 and with HepG2 [1] was inactive.
Consider `O=c1nc(SCc2cc(F)c(F)cc2F)nc(SCc2ccc(Cl)cc2)[nH]1`, for which the outcome in the series with MCF7 and with HepG2 [1] was inactive.
On to `O=c1nc(SCc2c(F)cccc2F)nc(SCc2ccc(Cl)cc2)[nH]1`, for which the outcome in the series with MCF7 and in the series with HepG2 [1] was inactive.
For the molecule `CC(C(=O)O)c1ccc(CSc2nc(SCc3ccc(Cl)cc3)[nH]c(=O)n2)cc1` (centres undefined), the result in the series on MCF7 and with HepG2 [1] was inactive.
As to `CC(C(=O)O)c1ccc(CSc2nc(SCc3cccc(Cl)c3)[nH]c(=O)n2)cc1` (centres undefined), the result in the series with MCF7 and with HepG2 [1] was inactive.
As to `O=c1nc(SCc2c(F)cccc2F)nc(SCc2ccccc2F)[nH]1`, the result with MCF7 and with HepG2 [1] was inactive.
Take `CC(C)c1ccc(CSc2nc(SCc3ccc(Cl)cc3)[nH]c(=O)n2)cc1`: the result in the series on MCF7 and in the series on HepG2 [1] was inactive.
For `O=c1nc(SCc2ccc(CO)cc2)nc(SCc2ccccc2F)[nH]1`, the outcome in the series on MCF7 and in the series with HepG2 [1] was inactive.
As for `O=c1nc(SCc2cccc(O)c2)nc(SCc2ccccc2F)[nH]1`, the outcome with MCF7 and in the series with HepG2 [1] was inactive.
In the case of `O=C(O)c1cccc(CSc2nc(SCc3cccc(Cl)c3)[nH]c(=O)n2)c1`, the result in the series with MCF7 and in the series with HepG2 [1] was inactive.
In the case of `CC(C(=O)O)c1ccc(CSc2nc(SCc3ccccc3F)[nH]c(=O)n2)cc1` (centres undefined), the outcome in the series with MCF7 and in the series with HepG2 [1] was inactive.
With `NC(=O)c1cccc(CSc2nc(SCc3ccc(Cl)cc3)[nH]c(=O)n2)c1`, the outcome with MCF7 and in the series with HepG2 [1] was inactive.
For the molecule `O=C(O)c1cccc(CSc2nc(SCc3ccc(Cl)cc3)[nH]c(=O)n2)c1`, the outcome in the series with MCF7 and in the series on HepG2 [1] was inactive.
For `O=c1nc(SCc2ccc(C(F)(F)F)cc2)nc(SCc2ccccc2F)[nH]1`, the Activity amounted to 0% in [3], 0% in series [5], 0% in series [9] and 98.2% in series [12].
For `O=C(O)c1cccc(CSc2nc(SCc3ccccc3F)[nH]c(=O)n2)c1`, the outcome in the series on MCF7 and in the series with HepG2 [1] was inactive.
For `O=c1nc(SCc2ccc(CO)cc2)nc(SCc2ccc(Cl)cc2)[nH]1`, the outcome in the series on MCF7 and with HepG2 [1] was inactive.
Take `O=c1nc(SCc2ccc(CO)cc2)nc(SCc2cccc(Cl)c2)[nH]1`: the outcome with MCF7 and in the series with HepG2 [1] was inactive.
On to `O=c1nc(SCc2cc(F)cc(C(F)(F)F)c2)nc(SCc2cccc(Cl)c2)[nH]1`, for which the Activity in series [3] turned out to be 0%; in series [5], 0%; in series [9], 0%; in series [12] it was 91.8%.
Consider `O=c1nc(SCc2ccc3nonc3c2)nc(SCc2ccccc2F)[nH]1`, for which the outcome in the series with MCF7 and with HepG2 [1] was inactive.
For the molecule `O=c1nc(SCc2cc(F)cc(C(F)(F)F)c2)nc(SCc2ccc(Cl)cc2)[nH]1`, the result with MCF7 and with HepG2 [1] was inactive.
Turning to `O=c1nc(SCc2cc(F)cc(C(F)(F)F)c2)nc(SCc2ccccc2F)[nH]1`, the Activity in series [3] was 0%; in series [5] it was 12.5%; in series [9] it was 0%; in series [12], 99.4%. Besides, the outcome in the series with MCF7 and in the series on HepG2 [1] was inactive.
